# Bioassay records: PubChem, several laboratories
# Compounds with a hit are over-represented: about 1.4% of the library has one in this group of screens.
# HKDC1 inh: HKDC1 (human) hexokinase inhibition. recombinant HKDC1, G6PDH/diaphorase resazurin coupled fluorescence. 0.16% of 340,000 active. Q2TB90. AID 493160. inhibition, % at 20 µM;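 active = inhibition above about 35% when tested at 20 µM, limit read from the data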;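 note: plate controls were DMSO wells with enzyme for no effect and DMSO wells lacking enzyme for full effect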
# Target sequence (Q2TB90 whole entry, looked up): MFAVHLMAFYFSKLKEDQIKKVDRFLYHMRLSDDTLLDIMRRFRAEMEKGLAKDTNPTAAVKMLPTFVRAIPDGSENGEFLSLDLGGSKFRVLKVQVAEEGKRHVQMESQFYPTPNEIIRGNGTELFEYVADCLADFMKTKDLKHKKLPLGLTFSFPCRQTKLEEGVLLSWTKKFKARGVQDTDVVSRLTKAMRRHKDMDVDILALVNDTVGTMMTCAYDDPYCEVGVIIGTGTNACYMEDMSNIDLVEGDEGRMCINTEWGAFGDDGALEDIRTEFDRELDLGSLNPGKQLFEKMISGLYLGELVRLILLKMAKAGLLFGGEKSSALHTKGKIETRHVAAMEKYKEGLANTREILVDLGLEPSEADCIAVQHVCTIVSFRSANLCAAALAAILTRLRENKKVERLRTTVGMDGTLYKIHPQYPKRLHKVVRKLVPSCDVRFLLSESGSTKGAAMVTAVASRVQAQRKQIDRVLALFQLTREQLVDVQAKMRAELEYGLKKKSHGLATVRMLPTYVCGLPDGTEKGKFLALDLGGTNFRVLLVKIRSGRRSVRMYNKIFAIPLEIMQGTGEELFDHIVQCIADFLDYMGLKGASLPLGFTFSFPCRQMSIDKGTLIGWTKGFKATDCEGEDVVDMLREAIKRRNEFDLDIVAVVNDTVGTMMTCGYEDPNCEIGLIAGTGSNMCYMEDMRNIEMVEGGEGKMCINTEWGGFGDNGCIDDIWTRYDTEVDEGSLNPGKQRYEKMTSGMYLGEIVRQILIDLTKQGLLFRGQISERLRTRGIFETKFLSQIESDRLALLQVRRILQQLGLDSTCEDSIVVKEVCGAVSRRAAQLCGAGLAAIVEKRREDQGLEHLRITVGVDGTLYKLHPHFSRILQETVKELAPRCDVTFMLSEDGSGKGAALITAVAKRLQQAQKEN
#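 Assay system: in-house recombinant HK5 (HKDC1) enzyme. Input: HKDC1 at 5 µg/mL. Medium: Tris pH 8.0 buffer with MgCl2, Tween-20, BSA, BME. Dosing: single 20 µM dose. Schedule: 90 min reaction incubation at room temperature, dark. Signal: resazurin-to-resorufin fluorescence via G6PDH and diaphorase coupling, 525/613 nm. Controls: DMSO-enzyme wells negative, buffer-substituted wells positive.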
# GSTO1 inh: blocks human GSTO1 in RBBP9 counter-screen; AID 1974; 1.1% of 300,000 active; inhibition, % at 5.96 µM; recombinant GSTO1, activity-based probe fluorescence polarization; P78417;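 active = inhibition above the campaign mean inhibition plus 3 SD, cut at about 35% in these data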;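 note: 0% = GSTO1-1 with DMSO and 100% = wells lacking GSTO1-1 enzyme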
# Redox H2O2 prof: compounds producing H2O2 with reducing agent – biochemical, NIH compound library profiling, artefact control for MLSCN library redox annotation, primary screen; DTT-dependent redox cycling H2O2, phenol red/HRP absorbance; 100% = 100 µM peroxide control, 0% = buffer; 0.03% of 200,000 active; activation, % at 10 µM;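 active = activation of at least 50% relative to the plate's high and low controls in the primary single-dose screen; inactive = activation below 50%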;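 note: compound incubated with DTT at 0.8 mM final as the reducing agent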
# UBC9 SUMO inh: inhibitors of human SUMOylation (UBC9); inhibition, % at 35 µM; P63279; 0.36% of 290,000 active; HTRF SUMOylation assay, SAE1/SAE2 + UBC9, in vitro; AID 2006; in the data active = inhibition above about 50%, passing the limit was not always enough
# Apaf-1 inh: inhibitors of human Apaf-1 apoptosome. reconstituted apoptosome caspase-3 activity, DEVD-Rh110 fluorescence. O14727. inhibition, % at 20 µM. AID 489030. 0.71% of 330,000 active; active = inhibition of at least 40% at 20 µM;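 note: plate controls were DMSO wells for no effect and DEVD-CHO caspase inhibitor wells for full effect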
#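 Material: reconstituted apoptosome with Apaf-1, cytochrome c, caspase-9, procaspase-3, dATP; medium: pH 7.5 Hepes buffer with CHAPS, BSA, DTT; also added: cytochrome c and DEVD-Rh110 substrate; timing: 30 min plus 50 min, RT; signal: Rh110 fluorescence intensity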
# HKDC1 act conf: confirmation of human HKDC1 activators | shares compounds with HKDC1 inh | recombinant HKDC1, G6PDH/diaphorase resazurin fluorescence; stronger effect = lower value | inhibition, % at 20 µM | 14% of 740 active;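 active = inhibition at or below a set negative limit, negative inhibition meaning the enzyme was activated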
# * = called active by the depositor; nt = no result given.
SMILES,HKDC1 inh,GSTO1 inh,Redox H2O2 prof,UBC9 SUMO inh,Apaf-1 inh,HKDC1 act conf
CN1C/C(=C/c2ccncc2)C(=O)/C(=C/c2ccncc2)C1,3,3,nt,0,2,nt
O=C(O)c1cc(O)c2c(c1)[C@H]([C@H]1c3cc(C(=O)O)cc(O)c3C(=O)c3c(O[C@@H]4O[C@H](CO)[C@@H](O)[C@H](O)[C@H]4O)cccc31)c1cccc(OC3O[C@H](CO)[C@@H](O)[C@H](O)[C@H]3O)c1C2=O (some centres not stated),87*,72*,nt,nt,89*,52
O=C(Nc1nnc(SCc2c(Cl)cccc2Cl)s1)c1ccc2ncsc2c1,nt,-2,0,30,9,nt
CCc1nc2c(c(=O)c3ccccc3n2C)c(=O)n1-c1ccc(F)cc1,48*,5,0,19,0,73
Cc1n[nH]c(=O)c2c(NC(=O)CSc3nnc(C4CC4)n3C)oc(C)c12,40*,5,nt,nt,-8,-14
O=C(O)CSc1cc(NS(=O)(=O)c2cccc([N+](=O)[O-])c2)c2ccccc2c1O,59*,nt,nt,88*,nt,48
COc1ccc(C)cc1S(=O)(=O)N1CCN(C)CC1c1ccccc1 (configuration not stated),-3,nt,nt,nt,2,nt
CCCOc1ccc(C2=CSC3=NCCN23)cc1,0,6,nt,6,-3,nt
COc1ccc(-c2nnc(SC)nc2-c2ccc(OC)c([N+](=O)[O-])c2)cc1[N+](=O)[O-],34,11,nt,nt,36,13
C#CCOCCOCCOCCNc1nc(N2CCN(C(=O)[C@H](CCCN=C(N)N)n3cc(C(N)[C@@H](C)CC)nn3)CC2)nc(N2CCN(C(=O)[C@H](CCC(=O)O)n3cc([C@@H](N)CCCCN)nn3)CC2)n1 (some centres not stated),2,nt,nt,nt,22,nt
Oc1ccc2ccccc2c1/C=N/c1nccs1,37*,34,2,-13,12,29
C=CC(=O)N1C/C(=C/c2ccccc2)C(=O)/C(=C\c2ccccc2)C1,38*,nt,nt,nt,nt,2
CCc1ccc(CN2CCC(n3nccc3NC(=O)Cc3ccccc3)CC2)o1,-6,nt,nt,-1,-21,nt
O=C1C(=Cc2ccc(Br)o2)C(=O)c2ccccc21,36*,33,0,22,nt,36
Cc1ccc2nc(SCC(=O)NCc3ccc(F)cc3)nc(=O)n2c1,-6,-3,nt,nt,-1,nt
COC1=CC(=O)c2c(ccc3ncnc(N)c23)C1=O,87*,nt,nt,nt,nt,88
COc1ccc(NC(=O)Cc2c[nH]c3ccccc23)cc1S(=O)(=O)N1CCCCC1,49*,-3,1,-20,3,-35*
C[C@H](NC(=O)c1ccco1)C(=O)Nc1cc(S(=O)(=O)N2CCCC2)ccc1OCC(F)(F)F,1,nt,nt,nt,-1,nt
[C-]#[N+][C@H](O[C@@H]1O[C@H](CO)[C@@H](O)[C@H](O)[C@H]1O)c1ccccc1,6,1,nt,nt,-2,nt
Cc1ccc(-c2nc(NC(=O)CSc3cc(C)c4ccccc4n3)ns2)cc1,57*,-1,0,-10,9,-2
O=C(Cc1ccc(Cl)cc1)Nc1cccc(S(=O)(=O)N2CCCCC2)c1,1,nt,nt,nt,5,nt
C=CC1=C(C(=O)O)N2C(=O)C(NC(=O)Cc3ccccc3)C2SC1 (configuration not stated),40*,5,0,10,3,-8
Cc1ccc(S(=O)(=O)Nc2c(O)ccc3ccccc23)cc1,38*,23,nt,nt,8,35
COc1ccc(C2=NNC(=Nc3cc(S(=O)(=O)N(C)C)ccc3C)SC2)c(OC)c1,-125,12,nt,8,-16,-120*
Cc1ccc(-c2ccc(/C=C3\C(=O)ON=C3c3ccccc3)o2)c([N+](=O)[O-])c1,43*,31,-1,35,-17,10
SMILES,HKDC1 inh,GSTO1 inh,Redox H2O2 prof,UBC9 SUMO inh,Apaf-1 inh,HKDC1 act conf
O=C(CSc1nncc2ccccc12)Nc1ccc(C(=O)O)cc1,0,-10,nt,1,-10,nt
CCOc1ccc2c(c1)C(NC(C)=O)C(=O)N2CCN1CCOCC1 (configuration not stated),82*,nt,nt,57*,0,61
O=C(O)c1[nH]c2ccccc2c1C(c1cc(Cl)cc([N+](=O)[O-])c1O)c1c(C(=O)O)[nH]c2ccccc12,38*,74*,nt,20,12,32
CC(C)(C)OC(=O)CNC(=O)c1[nH]cnc1C(=O)NC(c1ccccc1)c1ccccc1,1,0,nt,-34,31,nt
CN(C)c1ccc(C=c2c3ccccc3n3c2cc(-c2ccccc2)[n+]3C)cc1,37*,nt,nt,nt,nt,23
O=C(O)/C=C1\NC(=O)c2ccccc21,-3,3,-4,10,8,nt
N#CC(C#N)=Cc1cc2ccccc2nc1N1CCCCC1,38*,5,0,-5,-9,17
